Here are results for 4 compounds from ChEMBL document CHEMBL2086276, “Synthesis and evaluation of mutual prodrugs of ibuprofen with menthol, thymol and eugenol” (Eur J Med Chem, 2012).

For series [1], the system named is Rattus norvegicus. Put plainly: Antiinflammatory activity in po dosed Wistar rat assessed as inhibition of carrageenan-induced paw edema at dose molecularly equivalent to ibuprofen administered 30 mins prior to carrageenan challenge measured after 5 hrs. The series is classed as functional.
For series [2], the system named is Rattus norvegicus. The series is described as follows: Antiinflammatory activity in po dosed Wistar rat assessed as inhibition of carrageenan-induced paw edema at dose molecularly equivalent to ibuprofen administered 30 mins prior to carrageenan challenge measured after 1 hr. The series is classed as functional.
For series [3], the system named is Rattus norvegicus. Put plainly: Antiinflammatory activity in po dosed Wistar rat assessed as inhibition of carrageenan-induced paw edema at dose molecularly equivalent to ibuprofen administered 30 mins prior to carrageenan challenge measured after 2 hrs. The series is classed as functional.
A short description of series [4]: Half life of the compound in phosphate buffer at pH 7.4. The series is classed as physicochemical. The gist of the method:
(§1)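 Hydrolysis at 37 °C in sealed screw-cap vials in a water bath; pH 1.2 HCl, pH 7.4 phosphate or pH 10.0 NaOH buffer, 20 mM total buffer, ionic strength held at 0.5 M with KCl. Sampled at 15, 30, 60, 120, 240 min; ester and ibuprofen quantified by HPLC. Pseudo-first-order Kobs = 2.303/t·log(a/(a−x)); t1/2 = 0.693/Kobs.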

In series [5] the test system is Rattus norvegicus. The series is described as follows: Antiinflammatory activity in po dosed Wistar rat assessed as inhibition of carrageenan-induced paw edema at dose molecularly equivalent to ibuprofen administered 30 mins prior to carrageenan challenge measured after 4 hrs. The series is classed as functional.
Series [6] can be described thus: Octanol-buffer partition coefficient, log P of the compound by HPLC analysis. The series is classed as physicochemical. The gist of the method: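 100 mg compound in 10 mL aqueous phase plus 10 mL octanol, shaken 1 h, left 2 h at 25 °C. Each phase quantified by HPLC: C18 column, […], 1.0 mL/min, UV 254 nm. Partition coefficient = organic-phase over aqueous-phase concentration; also computed in silico.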

Series [7] concerns Rattus norvegicus. Put plainly: Antiinflammatory activity in po dosed Wistar rat assessed as inhibition of carrageenan-induced paw edema at dose molecularly equivalent to ibuprofen administered 30 mins prior to carrageenan challenge measured after 3 hrs. It is filed as functional.
The nature of series [8]: Chemical stability of the compound assessed as hydrolysis in HCl buffer at pH 1.2 by HPLC analysis. It is filed as physicochemical. The gist of the method:
as §1

Series [9] concerns Rattus norvegicus. The series is described as follows: Gastrotoxicity in 24 hrs fasted po dosed Wistar rat assessed as ulcer index at dose molecularly equivalent to ibuprofen after 6 hrs. It is filed as toxicity, organism-based. To be noted: in vivo. In short, it runs like this: (§2)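 Rats fasted 24 h, then dosed orally as suspension in 0.5% acacia, 150 mg/kg ibuprofen or molar equivalent of prodrug; n = 6 per group. Killed 6 h after dosing, food and water then ad libitum. Stomach opened, rinsed with 5 mL saline, inspected under magnifier, ulcers scored by severity; ulcer index is the group mean, ± SEM.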

For series [10], the system named is Rattus norvegicus. The series is described as follows: Antiinflammatory activity in po dosed Wistar rat assessed as inhibition of carrageenan-induced paw edema at dose molecularly equivalent to ibuprofen administered 30 mins prior to carrageenan challenge measured after 6 hrs. The series is classed as functional.
Series [11] can be described thus: Half life of the compound in NaOH buffer at pH 10 by HPLC analysis. The series is classed as physicochemical. The gist of the method: as §1
The test system of series [12] is Rattus norvegicus. The series is described as follows: Antiinflammatory activity in Wistar rat model assessed as inhibition of carrageenan-induced paw edema at 20 mg/kg, po administered 30 mins prior to carrageenan challenge measured after 2 hrs. It is filed as functional.
In series [13] the test system is Rattus norvegicus. The series is described as follows: Antiinflammatory activity in Wistar rat model assessed as inhibition of carrageenan-induced paw edema at 20 mg/kg, po administered 30 mins prior to carrageenan challenge measured after 4 hrs. It is filed as functional.
Series [14] has as its system Rattus norvegicus. Put plainly: Antiinflammatory activity in Wistar rat model assessed as inhibition of carrageenan-induced paw edema at 20 mg/kg, po administered 30 mins prior to carrageenan challenge measured after 6 hrs. The series is classed as functional.
Series [15] relates to Rattus norvegicus. The series is described as follows: Antiinflammatory activity in Wistar rat model assessed as inhibition of carrageenan-induced paw edema at 20 mg/kg, po administered 30 mins prior to carrageenan challenge measured after 1 hr. The series is classed as functional.
For series [16], the system named is Rattus norvegicus. Put plainly: Antiinflammatory activity in Wistar rat model assessed as inhibition of carrageenan-induced paw edema at 20 mg/kg, po administered 30 mins prior to carrageenan challenge measured after 5 hrs. It is filed as functional.
Series [17] has as its system Rattus norvegicus. Put plainly: Gastrotoxicity in 24 hrs fasted Wistar rat assessed as ulcer index at 150 mg/kg, po after 6 hrs. The series is classed as toxicity, organism-based. The arrangement: dose 150 mg/kg, route oral. To be noted: in vivo. In short, it runs like this:
as §2

The subject of series [18] is Rattus norvegicus. Put plainly: Antiinflammatory activity in Wistar rat model assessed as inhibition of carrageenan-induced paw edema at 20 mg/kg, po administered 30 mins prior to carrageenan challenge measured after 3 hrs. It is filed as functional.

In the case of `CC(C)Cc1ccc(C(C)C(=O)OC2CC(C)CCC2C(C)C)cc1` (stereo unspecified), the “inhibition (INH)” value is 64.01% in the series with Rattus norvegicus [1]; 31.58% with Rattus norvegicus [2]; 34.08% in the series on Rattus norvegicus [3]; 55% with Rattus norvegicus [5]; 48.49% in the series on Rattus norvegicus [7]; 66.84% with Rattus norvegicus [10]. In addition, the half-life in series [4] was 6.01 h; in series [11] it was 2.72 h. This compound also yielded a logP in [6] of 6.69. For the same compound, the Stability result in series [8] was “Stable”. The UI in the series with Rattus norvegicus [9] was determined as 0.91.

For the compound `Cc1ccc(C(C)C)c(OC(=O)C(C)c2ccc(CC(C)C)cc2)c1` (racemic), the “inhibition (INH)” value in the series on Rattus norvegicus [1] was 61.5%; in the series on Rattus norvegicus [2], 29.36%; with Rattus norvegicus [3], 32.52%; in the series on Rattus norvegicus [5], 55.17%; in the series with Rattus norvegicus [7], 47.63%; in the series on Rattus norvegicus [10], 64.01%. Also, the half-life came out at 5.19 h in [4] and 2.42 h in [11]. Further, the logP in series [6] stood at 6.27. Also, the Stability entry in [8] is reported as “Stable”. Also, the UI in the series on Rattus norvegicus [9] is given as 0.83.

In the case of `C=CCc1ccc(OC(=O)C(C)c2ccc(CC(C)C)cc2)c(OC)c1` (racemic), the “inhibition (INH)” value in the series with Rattus norvegicus [1] is given as 56.17%; in the series with Rattus norvegicus [2], 27.93%; in the series with Rattus norvegicus [3], 31.43%; in the series with Rattus norvegicus [5], 55.26%; with Rattus norvegicus [7], 48.06%; in the series on Rattus norvegicus [10], 60.33%. Also, the half-life was found to be 2.84 h in series [4] and 1.34 h in [11]. Also, the logP in series [6] is 5.63. In series [8], the Stability result is recorded as “Stable”. Further, the UI in the series with Rattus norvegicus [9] is on record as 1.08.

In the case of `CC(C)Cc1ccc(C(C)C(=O)O)cc1` (racemic) [IBUPROFEN], the inhibition in vivo at 20 mg/kg in the series with Rattus norvegicus [12] is 22.1%; in the series on Rattus norvegicus [13] it was 44%; with Rattus norvegicus [14], 47.6%; in the series on Rattus norvegicus [15] it was 18.3%; in the series on Rattus norvegicus [16], 46.8%; in the series with Rattus norvegicus [18], 40.9%. Besides, the logP in series [6] was 3.71. Also, the UI in the series with Rattus norvegicus [17] worked out at 2.41.
